According to ChEMBL document CHEMBL3259715, “Shuttle-cargo fusion molecules of transport peptides and the hD2/3 receptor antagonist fallypride: a feasible approach to preserve ligand-receptor binding?” (J Med Chem, 2014):

Key:
[1] = biological target: D(2) dopamine receptor (Homo sapiens, UniProt P14416); experiment: Displacement of [3H]spiperone from human D2 receptor transfected in HEK cells; format: cell-based, HEK293
[2] = Activity at P-gp in hCMEC/D3 cells at 0.1 to 50 uM after 15 mins by calcein-AM assay; format: ADME, cell-based; settings: human, cmec/d3, 0.25 h
[3] = Cytotoxicity against hCMEC/D3 cells at 0.1 to 50 uM after 4 hrs by Alamar Blue assay; format: cell-based; settings: human, hcmec/d3, 4 h
Outline: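 Cytotoxicity was tested by AlamarBlue on hCMEC/D3 cells, the same cells used for the calcein assay. The read-out is the fall in metabolic activity, seen as reduced redox potential of viable cells.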

Sequence of D(2) dopamine receptor (P14416 whole entry): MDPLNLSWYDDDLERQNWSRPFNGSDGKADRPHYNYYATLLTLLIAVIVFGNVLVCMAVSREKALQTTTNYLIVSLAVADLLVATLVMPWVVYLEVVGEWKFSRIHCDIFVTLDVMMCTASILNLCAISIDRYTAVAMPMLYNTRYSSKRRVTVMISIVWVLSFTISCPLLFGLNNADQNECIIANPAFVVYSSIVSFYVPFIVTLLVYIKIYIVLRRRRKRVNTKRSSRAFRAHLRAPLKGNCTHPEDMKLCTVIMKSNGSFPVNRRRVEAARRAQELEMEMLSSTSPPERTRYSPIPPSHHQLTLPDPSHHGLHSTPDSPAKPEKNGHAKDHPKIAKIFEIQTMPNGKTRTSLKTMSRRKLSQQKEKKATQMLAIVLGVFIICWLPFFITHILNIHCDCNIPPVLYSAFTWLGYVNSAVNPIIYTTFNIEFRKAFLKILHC

Ki [1] [nM] | Activity [2] | SMILES | Activity [3]
5.98 | Not Active | C=CCN1CCC[C@H]1CNC(=O)c1cc(CCCSC2CC(=O)N(CCCCCC(=O)NCCOCCOCCOCCOCCC(=O)N[C@@H](CCCCNC(=O)O/N=C/c3ccc([Si](F)(C(C)(C)C)C(C)(C)C)cc3)C(=O)N[C@@H](Cc3cnc[nH]3)C(=O)N[C@@H](C)C(=O)N[C@H](C(=O)N[C@@H](Cc3ccc(O)cc3)C(=O)N3CCC[C@H]3C(=O)N[C@@H](CCCNC(=N)N)C(=O)N[C@@H](Cc3cnc[nH]3)C(=O)O)[C@@H](C)CC)C2=O)cc(OC)c1OC (some centres not stated) | Non-toxic
> 1000 | Not Active | CC[C@H](C)[C@H](NC(=O)[C@H](C)NC(=O)[C@@H](N)Cc1cnc[nH]1)C(=O)N[C@@H](Cc1ccc(O)cc1)C(=O)N1CCC[C@H]1C(=O)N[C@@H](CCCNC(=N)N)C(=O)N[C@@H](Cc1cnc[nH]1)C(=O)O | Non-toxic
8.01 | Not Active | C=CCN1CCC[C@H]1CNC(=O)c1cc(CCCSC2CC(=O)N(CCCCCC(=O)N[C@H](C(=O)N[C@@H](Cc3ccccc3)C(=O)N[C@@H](Cc3ccccc3)C(=O)N[C@@H](Cc3ccc(O)cc3)C(=O)NCC(=O)NCC(=O)N[C@@H](CO)C(=O)N[C@@H](CCCNC(=N)N)C(=O)NCC(=O)N[C@@H](CCCCNC(=O)CN3CCN(CC(=O)O)CCN(CC(=O)O)CCN(CC(=O)O)CC3)C(=O)N[C@@H](CCCNC(=N)N)C(=O)N[C@@H](CC(N)=O)C(=O)N[C@@H](CC(N)=O)C(=O)N[C@@H](Cc3ccccc3)C(=O)N[C@@H](CCCCN)C(=O)N[C@H](C(=O)N[C@@H](CCC(=O)O)C(=O)N[C@@H](CCC(=O)O)C(=O)N[C@@H](Cc3ccc(O)cc3)C(=O)O)[C@@H](C)O)[C@@H](C)O)C2=O)cc(OC)c1OC (some centres not stated) | Non-toxic
52 | Not Active | C=CCN1CCC[C@H]1CNC(=O)c1cc(CCCSC2CC(=O)N(CCCCCC(=O)NCCOCCOCCOCCOCCC(=O)N[C@@H](CCCCNC(=O)CN3CCN(CC(=O)O)CCN(CC(=O)O)CCN(CC(=O)O)CC3)C(=O)N[C@@H](Cc3cnc[nH]3)C(=O)N[C@@H](C)C(=O)N[C@H](C(=O)N[C@@H](Cc3ccc(O)cc3)C(=O)N3CCC[C@H]3C(=O)N[C@@H](CCCNC(=N)N)C(=O)N[C@@H](Cc3cnc[nH]3)C(=O)O)[C@@H](C)CC)C2=O)cc(OC)c1OC (some centres not stated) | Non-toxic
